The source made the active and inactive calls. The calls are words filed in the database; no cut-off is given here.
Experiments:
Tubulin (Homo sapiens) [1] = molecular target: T1, Tubulin (Homo sapiens) (UniProt P68371+Q9H4B7+P0DPH7+P68366+Q13509+Q71U36+P04350+Q3ZCM7+P07437+P68363+Q9BQE3+Q6PEY2+Q13885+Q9BVA1+Q9BUF5); assay: Displacement of [3H]-colchicine from biotin-labeled tubulin (unknown origin) at 5 uM after 2 hrs by scintillation proximity assay relative to control; format: protein-complex assay
Tubulin (Homo sapiens) [2] = molecular target: T1, Tubulin (Homo sapiens); assay: Displacement of [3H]-colchicine from biotin-labeled tubulin (unknown origin) at 1 uM after 2 hrs by scintillation proximity assay relative to control; format: protein-complex assay
[3] = Cytotoxicity against human KB-7d cells overexpressing MRP assessed as growth inhibition after 72 hrs by methylene blue staining-based assay; format: functional, cell-based; conditions: KB7D
[4] = Cytotoxicity against human KB-S15 cells overexpressing P-gp170/MDR assessed as growth inhibition after 72 hrs by methylene blue staining-based assay; format: functional, cell-based; conditions: KB-S15, 72 h
[5] = Cytotoxicity against human KB-VIN10 cells overexpressing P-gp170/MDR assessed as growth inhibition after 72 hrs by methylene blue staining-based assay; format: functional, cell-based; conditions: KB-VIN10, 72 h
KB [6] = assay: Induction of microtubule depolymerization in human KB cells at 1 uM after 6 hrs by immunofluorescence microscopic analysis; format: cell-based
In short: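 KB cells on coverslips exposed to compound for 6 h; fixed in MeOH/Me2CO (1:1) at -20 °C for 1 h, blocked with 5% skim milk in PBS for 1 h, then anti-α-tubulin monoclonal (1:500) for 2 h and FITC-conjugated secondary (1:200) for 1 h at room temperature. Microtubule network viewed by fluorescence microscopy.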

[7] = Cytotoxicity against human H460 cells assessed as growth inhibition after 72 hrs by methylene blue staining-based assay; format: functional, cell-based; conditions: NCI-H460, 72 h
MKN-45 = assay: Cytotoxicity against human MKN45 cells assessed as growth inhibition after 72 hrs by methylene blue staining-based assay; format: functional, cell-based; conditions: MKN-45, 72 h
HT-29 = assay: Cytotoxicity against human HT-29 cells assessed as growth inhibition after 72 hrs by methylene blue staining-based assay; format: functional, cell-based; conditions: HT-29, 72 h
Tubulin = assay: Displacement of [3H]-colchicine from biotin-labeled tubulin (unknown origin) after 2 hrs by scintillation proximity assay; format: protein-complex assay, Homo sapiens
[8] = Inhibition of bovine brain MAP-rich tubulin polymerization measured every 30 secs for 30 mins by turbidometric method; set-up: species or system Bos taurus
HUVEC [9] = assay: Induction of vascular disrupting activity in HUVEC assessed as VEGF-induced tube formation at 100 to 1000 nM after 4 hrs by microscopic analysis; format: functional, cell-based; conditions: Homo sapiens
KB [10] = assay: Cytotoxicity against human KB cells assessed as growth inhibition after 72 hrs by methylene blue staining-based assay; format: functional, cell-based
HUVEC [11] = assay: Induction of vascular disrupting activity in HUVEC assessed as VEGF-induced tube formation at 1000 nM after 4 hrs by microscopic analysis; format: functional, cell-based; conditions: Homo sapiens
In short: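 HUVECs plated at 2×10^4 cells/well on Matrigel in 20% FBS M199 with 20 ng/mL VEGF; capillaries formed over 4 h before compound or DMSO vehicle added. Imaged at addition and 4 h later; capillary tube networks counted manually under microscope (100×). Expressed relative to vehicle; mean ± SD of three separate experiments.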

For `COc1ccc(S(=O)(=O)n2ccc3ccnc(-c4ccccc4)c32)cc1`, the inhibition (Tubulin (Homo sapiens) [1]) was 63% and the inhibition (Tubulin (Homo sapiens) [2]) was 42%.
Work on `COc1cc([C@@H]2c3cc4c(cc3[C@@H](O[C@@H]3O[C@@H]5CO[C@@H](C)O[C@H]5[C@H](O)[C@H]3O)[C@H]3COC(=O)[C@H]23)OCO4)cc(OC)c1O` [ETOPOSIDE] yielded an IC50 [3] of 54000 nM, an IC50 [4] of 3500 nM and an IC50 [5] of 23000 nM.
`COc1ccc(S(=O)(=O)n2ccc3ccnc(-c4ccc([N+](=O)[O-])cc4)c32)cc1` showed an inhibition (Tubulin (Homo sapiens) [1]) of 46% and an inhibition (Tubulin (Homo sapiens) [2]) of 21%.
Compound `COc1ccc(S(=O)(=O)n2ccc3ccnc(-c4ccncc4)c32)cc1` has an inhibition (Tubulin (Homo sapiens) [1]) of 59% and an inhibition (Tubulin (Homo sapiens) [2]) of 35%.
In the case of `COc1cc2c(c(OC)c1OC)-c1ccc(OC)c(=O)cc1[C@@H](NC(C)=O)CC2` [COLCHICINE], the Activity (KB [6]) is reported as “Active”, the IC50 [3] is reported as 51.8 nM and the IC50 [4] is reported as 35.4 nM. For the same compound, the IC50 [5] was 122 nM, the IC50 [7] was 19.8 nM and the IC50 (MKN-45) was 11.5 nM. The IC50 (HT-29) was 15.2 nM.
`COc1ccc(S(=O)(=O)n2ccc3ccnc(-c4ccco4)c32)cc1` showed a Ki (Tubulin) of 380 nM, an inhibition (Tubulin (Homo sapiens) [1]) of 81% and an inhibition (Tubulin (Homo sapiens) [2]) of 63%.
`COc1ccc(/C=C\c2cc(OC)c(OC)c(OC)c2)cc1O` [COMBRETASTATIN A4] showed an IC50 [8] of 2100 nM.
Work on `COc1ccc(S(=O)(=O)n2ccc3ccnc(-c4ccc(C(F)(F)F)cc4)c32)cc1` yielded an inhibition (Tubulin (Homo sapiens) [1]) of 65% and an inhibition (Tubulin (Homo sapiens) [2]) of 35%.
With `COc1ccc(S(=O)(=O)Nc2cccnc2Nc2ccc(O)cc2)cc1` [ABT-751] the Activity (HUVEC [9]) was “Active”, the Ki (Tubulin) was 1510 nM and the IC50 [8] was 3300 nM. The IC50 [3] was 205 nM, the IC50 [4] was 206 nM and the IC50 [5] was 227 nM. The IC50 [7] was 218 nM, the IC50 (MKN-45) was 166 nM and the IC50 (HT-29) was 339 nM. For the same compound, the IC50 (KB [10]) was 251 nM.
With `O=c1[nH]cc(F)c(=O)[nH]1` the Activity (HUVEC [11]) was “inactive”.
For `CC(=O)O[C@H]1C(=O)[C@@]2(C)[C@H]([C@H](OC(=O)c3ccccc3)[C@]3(O)C[C@H](OC(=O)[C@H](O)[C@@H](NC(=O)c4ccccc4)c4ccccc4)C(C)=C1C3(C)C)[C@]1(OC(C)=O)CO[C@@H]1C[C@@H]2O` [PACLITAXEL], the Activity (KB [6]) was “inactive”, the IC50 [3] was 7.9 nM and the IC50 (KB [10]) was 4.1 nM.
With `COc1ccc(S(=O)(=O)n2ccc3ccnc(-c4ccc(Cl)cc4)c32)cc1` the inhibition (Tubulin (Homo sapiens) [1]) was 72% and the inhibition (Tubulin (Homo sapiens) [2]) was 41%.
For `CC[C@]1(O)C[C@H]2CN(CCc3c([nH]c4ccccc34)[C@@](C(=O)OC)(c3cc4c(cc3OC)N(C=O)[C@H]3[C@@](O)(C(=O)OC)[C@H](OC(C)=O)[C@]5(CC)C=CCN6CC[C@]43[C@@H]65)C2)C1` [VINCRISTINE], the IC50 [3] was 1.2 nM and the IC50 (KB [10]) was 0.6 nM.
With `COc1ccc(S(=O)(=O)n2ccc3ccnc(-c4ccc(N(C)C)cc4)c32)cc1` the inhibition (Tubulin (Homo sapiens) [1]) was 74% and the inhibition (Tubulin (Homo sapiens) [2]) was 41%.
For `COc1ccc(S(=O)(=O)n2ccc3ccnc(-c4cccs4)c32)cc1`, the inhibition (Tubulin (Homo sapiens) [1]) was 70% and the inhibition (Tubulin (Homo sapiens) [2]) was 30%.

Reference: ChEMBL document CHEMBL2440102, “Furanylazaindoles: potent anticancer agents in vitro and in vivo” (J Med Chem, 2013)
